One block for each compound: values may come before it.
Legend:
[1] = Distribution coefficient, log D between 1-octonol and aqueous phosphate buffer at pH 7.4; assay type: physicochemical; settings: 1-octanol/aqueous phosphate buffer
Method in brief: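 logD measured as distribution between 1-octanol and aqueous phosphate buffer, pH 7.4.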

Mus musculus = species: Mus musculus; assay: fCmax in mouse during 12 days study; assay type: ADME, organism-based; settings: in vivo, 288 h
[2] = Permeability from apical to basolateral side in human Caco2 cells at 10 uM; assay type: ADME, cell-based; settings: Caco-2
Method in brief: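 In vitro Caco-2 monolayer, compound at 10 µM. Apparent permeability (Papp) measured apical to basolateral; efflux ratio also determined.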

[3] = Stability in pH 1 to 8 buffer; assay type: physicochemical
[4] = Stability in pH 10 buffer assessed as loss of trifluoro-oxadiazole group; assay type: physicochemical
[5] = Degradation half life in pH 10 buffer assessed as loss of trifluoro-oxadiazole group by measuring piperazine level at 25 degC; assay type: physicochemical
[6] = Plasma clearance in C57BL6 mouse at 3 mg/kg, iv or 5 mg/kg, po; assay type: ADME, organism-based
Method in brief: (§1)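 Male C57BL6 mice. IV dose 3 mg/kg as a solution in 5% DMSO:95% hydroxypropyl β-cyclodextrin. Oral dose 5 mg/kg as a 0.1% HMPC/tween suspension. Plasma sampled for pharmacokinetic parameters.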

[7] = Volume of distribution at steady state in C57BL6 mouse at 3 mg/kg, iv or 5 mg/kg, po; assay type: ADME, organism-based; settings: in vivo, read-out: Vdss; method in brief: as §1
[8] = Half life in C57BL6 mouse at 5 mg/kg, po; assay type: ADME, organism-based; parameters: dose 5 mg/kg, route oral; settings: in vivo
[9] = Half life in C57BL6 mouse at 3 mg/kg, iv; assay type: ADME, organism-based; parameters: dose 3 mg/kg, route intravenous; settings: in vivo
Method in brief: (§2)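 Male C57BL6 mice given 3 mg/kg, male Han Wistar rats 2 mg/kg, beagle dogs (male and female) 2 mg/kg, IV as solution in 5% DMSO:95% hydroxypropyl β-cyclodextrin; plasma PK parameters determined.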

[10] = Oral bioavailability in C57BL6 mouse at 5 mg/kg; assay type: ADME, organism-based; settings: in vivo; method in brief: as §1
[11] = Plasma clearance in Han Wistar rat at 2 mg/kg, iv or 5 mg/kg, po; assay type: ADME, organism-based
Method in brief: (§3)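 Male Han Wistar rats. IV dose 2 mg/kg in 5% DMSO:95% hydroxypropyl β-cyclodextrin. Oral dose 5 mg/kg as a 0.1% HMPC/tween suspension. Plasma pharmacokinetic parameters derived.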

[12] = Volume of distribution at steady state in Han Wistar rat at 2 mg/kg, iv or 5 mg/kg, po; assay type: ADME, organism-based; settings: in vivo, read-out: Vdss; method in brief: as §3
[13] = Half life in Han Wistar rat at 5 mg/kg, po; assay type: ADME, organism-based; parameters: dose 5 mg/kg, route oral; settings: in vivo
[14] = Half life in Han Wistar rat at 2 mg/kg, iv; assay type: ADME, organism-based; parameters: dose 2 mg/kg, route intravenous; settings: in vivo; method in brief: as §2
[15] = Oral bioavailability in Han Wistar rat at 5 mg/kg; assay type: ADME, organism-based; settings: in vivo; method in brief: as §3
[16] = Plasma clearance in beagle dog at 2 mg/kg, iv or 3.4 mg/kg, po; assay type: ADME, organism-based, Canis lupus familiaris
Method in brief: (§4)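 Beagle dogs, male and female. IV dose 2 mg/kg in 5% DMSO:95% hydroxypropyl β-cyclodextrin. Oral dose 3.4 mg/kg as a 0.1% Pluronic F127 suspension. Plasma pharmacokinetic parameters derived.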

[17] = Volume of distribution at steady state in beagle dog at 2 mg/kg, iv or 3.4 mg/kg, po; assay type: ADME, organism-based, Canis lupus familiaris; settings: in vivo, read-out: Vdss; method in brief: as §4
[18] = Half life in beagle dog at 3.4 mg/kg, po; assay type: ADME, organism-based, Canis lupus familiaris; parameters: dose 3.4 mg/kg, route oral; settings: in vivo
[19] = Half life in beagle dog at 2 mg/kg, iv; assay type: ADME, organism-based, Canis lupus familiaris; parameters: dose 2 mg/kg, route intravenous; settings: in vivo; method in brief: as §2
[20] = Oral bioavailability in beagle dog at 3.4 mg/kg; assay type: ADME, organism-based, Canis lupus familiaris; settings: in vivo; method in brief: as §4
[21] = Intrinsic clearance in mouse hepatocytes assessed per million cells; assay type: ADME, cell-based, Hepatocyte; settings: read-out: CLH
[22] = Intrinsic clearance in dog hepatocytes assessed per million cells; assay type: ADME, cell-based, Canis lupus familiaris, Hepatocyte; settings: read-out: CLH
[23] = Intrinsic clearance in human hepatocytes assessed per million cells; assay type: ADME, cell-based, Hepatocyte; settings: read-out: CLH
[24] = Cmax in Han Wistar rat at 4.5 mg/kg, po; assay type: ADME, organism-based; parameters: dose 4.5 mg/kg, route oral; settings: in vivo
[25] = Cmax in Han Wistar rat at […], po; assay type: ADME, organism-based; parameters: dose 7.1 mg/kg, route oral; settings: in vivo
[26] = Cmax in Han Wistar rat at 12 mg/kg, po; assay type: ADME, organism-based; parameters: dose 12 mg/kg, route oral; settings: in vivo
[27] = Cmax in Han Wistar rat at 19 mg/kg, po; assay type: ADME, organism-based; parameters: dose 19 mg/kg, route oral; settings: in vivo
[28] = Cmax in Han Wistar rat at 100 mg/kg, po; assay type: ADME, organism-based; parameters: dose 100 mg/kg, route oral; settings: in vivo
[29] = Cmax in Han Wistar rat at 154 mg/kg, po; assay type: ADME, organism-based; parameters: dose 154 mg/kg, route oral; settings: in vivo
[30] = AUC (0 to 24 hrs) in Han Wistar rat at 4.5 mg/kg, po; assay type: ADME, organism-based; parameters: time < 24 hr, dose 4.5 mg/kg, route oral; settings: plasma
Method in brief: (§5)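 Male Han Wistar rats, fed, single oral dose of suspension in 0.1% Pluronic F127; plasma AUC0-24hr in μM.h; mean of two animals.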

[31] = AUC (0 to 24 hrs) in Han Wistar rat at […], po; assay type: ADME, organism-based; parameters: time < 24 hr, dose 7.1 mg/kg, route oral; settings: plasma
[32] = AUC (0 to 24 hrs) in Han Wistar rat at 12 mg/kg, po; assay type: ADME, organism-based; parameters: time < 24 hr, dose 12 mg/kg, route oral; settings: plasma; method in brief: as §5
[33] = AUC (0 to 24 hrs) in Han Wistar rat at 19 mg/kg, po; assay type: ADME, organism-based; parameters: time < 24 hr, dose 19 mg/kg, route oral; settings: plasma; method in brief: as §5
[34] = AUC (0 to 24 hrs) in Han Wistar rat at 100 mg/kg, po; assay type: ADME, organism-based; parameters: time < 24 hr, dose 100 mg/kg, route oral; settings: plasma; method in brief: as §5
[35] = AUC (0 to 24 hrs) in Han Wistar rat at 154 mg/kg, po; assay type: ADME, organism-based; parameters: time < 24 hr, dose 154 mg/kg, route oral; settings: plasma; method in brief: as §5
[36] = Cmax in beagle dog at 5 mg/kg, po; assay type: ADME, organism-based, Canis lupus familiaris; parameters: dose 5 mg/kg, route oral; settings: in vivo
[37] = Cmax in beagle dog at 50 mg/kg, po; assay type: ADME, organism-based, Canis lupus familiaris; parameters: dose 50 mg/kg, route oral; settings: in vivo
[38] = Cmax in beagle dog at 98 mg/kg, po; assay type: ADME, organism-based, Canis lupus familiaris; parameters: dose 98 mg/kg, route oral; settings: in vivo
[39] = AUC (0 to 24 hrs) in beagle dog at 5 mg/kg, po; assay type: ADME, organism-based, Canis lupus familiaris; parameters: time < 24 hr, dose 5 mg/kg, route oral; settings: plasma
Method in brief: (§6)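 Beagle dogs (one male, one female), fed, single oral dose of suspension in 0.1% Pluronic F127; plasma AUC0-24hr in μM.h; mean of the two animals.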

[40] = AUC (0 to 24 hrs) in beagle dog at 50 mg/kg, po; assay type: ADME, organism-based, Canis lupus familiaris; parameters: time < 24 hr, dose 50 mg/kg, route oral; settings: plasma; method in brief: as §6
[41] = AUC (0 to 24 hrs) in beagle dog at 98 mg/kg, po; assay type: ADME, organism-based, Canis lupus familiaris; parameters: time < 24 hr, dose 98 mg/kg, route oral; settings: plasma; method in brief: as §6
[42] = Cmax in C57BL6 mouse at […], po; assay type: ADME, organism-based; parameters: dose 5.7 mg/kg, route oral; settings: in vivo
[43] = Cmax in C57BL6 mouse at 11 mg/kg, po; assay type: ADME, organism-based; parameters: dose 11 mg/kg, route oral; settings: in vivo
[44] = Cmax in C57BL6 mouse at 31 mg/kg, po; assay type: ADME, organism-based; parameters: dose 31 mg/kg, route oral; settings: in vivo
[45] = Cmax in C57BL6 mouse at 57 mg/kg, po; assay type: ADME, organism-based; parameters: dose 57 mg/kg, route oral; settings: in vivo
[46] = AUC (0 to 24 hrs) in C57BL6 mouse at […], po; assay type: ADME, organism-based; parameters: time < 24 hr, dose 5.7 mg/kg, route oral; settings: plasma
[47] = AUC (0 to 24 hrs) in C57BL6 mouse at 11 mg/kg, po; assay type: ADME, organism-based; parameters: time < 24 hr, dose 11 mg/kg, route oral; settings: plasma
Method in brief: (§7)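 Male C57BL6 mice, fed, single oral dose of suspension in 0.1% Pluronic F127; plasma sampled, AUC0-24hr in μM.h; mean of two animals.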

[48] = AUC (0 to 24 hrs) in C57BL6 mouse at 31 mg/kg, po; assay type: ADME, organism-based; parameters: time < 24 hr, dose 31 mg/kg, route oral; settings: plasma; method in brief: as §7
[49] = AUC (0 to 24 hrs) in C57BL6 mouse at 57 mg/kg, po; assay type: ADME, organism-based; parameters: time < 24 hr, dose 57 mg/kg, route oral; settings: plasma; method in brief: as §7
[50] = Intrinsic clearance in rat hepatocytes assessed per million cells; assay type: ADME, cell-based, Hepatocyte; settings: read-out: CLH

logD [1]: 3.6
fCmax (Mus musculus): 0.7 µM
Papp A→B at 10 µM [2]: 10 ×10⁻⁶ cm/s
Stability [3]: Stable
Stability [4]: Unstable
t1/2 [5]: 60 h
clearance [6]: 9.8 mL/min/kg
Vd [7]: 5.1 L/kg
half-life [8]: 6.9 h
half-life [9]: 6.3 h
bioavailability [10]: 76%
clearance [11]: 11 mL/min/kg
Vd [12]: 5.2 L/kg
half-life [13]: 6.7 h
half-life [14]: 6.1 h
bioavailability [15]: 85%
clearance [16]: 1.6 mL/min/kg
Vd [17]: 3.3 L/kg
half-life [18]: 30 h
half-life [19]: 26 h
bioavailability [20]: 98%
hepatocyte CLint [21]: 7 µL/min/1e6 cells
hepatocyte CLint [22]: < 2 µL/min/1e6 cells
hepatocyte CLint [23]: < 2 µL/min/1e6 cells
Cmax [24]: 0.8 µM
Cmax [25]: 1.1 µM
Cmax [26]: 3.4 µM
Cmax [27]: 7.5 µM
Cmax [28]: 8 µM
Cmax [29]: 13.7 µM
AUC(0-t) at 24 h [30]: 10 µM·h
AUC(0-t) at 24 h [31]: 11 µM·h
AUC(0-t) at 24 h [32]: 33 µM·h
AUC(0-t) at 24 h [33]: 106 µM·h
AUC(0-t) at 24 h [34]: 123 µM·h
AUC(0-t) at 24 h [35]: 247 µM·h
Cmax [36]: 1.5 µM
Cmax [37]: 3.2 µM
Cmax [38]: 5.3 µM
AUC(0-t) at 24 h [39]: 20 µM·h
AUC(0-t) at 24 h [40]: 42 µM·h
AUC(0-t) at 24 h [41]: 78 µM·h
Cmax [42]: 2.5 µM
Cmax [43]: 3.3 µM
Cmax [44]: 11.8 µM
Cmax [45]: 29 µM
AUC(0-t) at 24 h [46]: 26 µM·h
AUC(0-t) at 24 h [47]: 35 µM·h
AUC(0-t) at 24 h [48]: 151 µM·h
AUC(0-t) at 24 h [49]: 456 µM·h
Compound: C[C@@H]1CN(c2nc(C(F)(F)F)no2)CCN1c1ncc(OCc2ccc(CS(C)(=O)=O)cc2F)cn1

logD [1]: 3.1
Compound: CC(C)c1noc(N2CCN(c3ncc(OCc4ccc(CS(C)(=O)=O)cc4F)cn3)[C@H](C)C2)n1

logD [1]: 3.7
Compound: C[C@@H]1CN(c2nnc(C(F)(F)F)o2)CCN1c1ncc(OCc2ccc(OS(C)(=O)=O)cc2F)cn1

logD [1]: 2.8
Compound: C[C@@H]1CN(c2nc(C(F)(F)F)no2)CCN1c1ncc(OCc2ccc(CS(C)(=N)=O)cc2F)cn1 (stereo partly specified)

logD [1]: 3.7
Compound: C[C@@H]1CN(c2nc(C(F)(F)F)no2)CCN1c1ncc(OCc2ccc(S(C)(=O)=O)cc2F)cn1

logD [1]: 2.6
hepatocyte CLint [50]: 53 µL/min/1e6 cells
Compound: C[C@@H]1CN(c2nnc(C(F)(F)F)o2)CCN1c1ncc(OCc2ccc(C[S+](C)[O-])cc2F)cn1 (stereo partly specified)

Further lines, the compound ahead of its results:

Compound: C[C@@H]1CN(c2nnc(C(F)(F)F)o2)CCN1c1ncc(OCc2ccc(S(C)(=O)=O)cc2)cn1
logD [1]: 2.8

Compound: C[C@@H]1CN(c2nnc(C(F)(F)F)o2)CCN1c1ncc(OCc2ccc(C#N)cc2F)cn1
logD [1]: 3.8

Compound: C[C@@H]1CN(c2nnc(C(F)(F)F)o2)CCN1c1ncc(OCc2ccc(-n3cnnn3)cc2F)cn1
logD [1]: 3.6

Compound: C[C@@H]1CN(c2nnc(C(F)(F)F)o2)CCN1c1ncc(OCc2ccc(C#N)cc2C#N)cn1
logD [1]: 2.8

Compound: C[C@@H]1CN(C(=O)OC2(C(F)(F)F)COC2)CCN1c1ncc(OCc2ccc(CS(C)(=O)=O)cc2F)cn1
logD [1]: 2.9

— ChEMBL document CHEMBL3351317 (J Med Chem, 2014)
